Data on seven compounds can be found in ChEMBL document CHEMBL3739318, “Orally Bioavailable Metal Chelators and Radical Scavengers: Multifunctional Antioxidants for the Coadjutant Treatment of Neurodegenerative Diseases” (J Med Chem, 2015).

Structures are written as SMILES. The source made the active and inactive calls. No cut-off for these calls is given here.

The test system of one data set is SH-SY5Y. As to the kind of experiment: Cytotoxicity against human SH-SY5Y cells assessed as reduction in cell viability at 1 mM after 2 hrs by MTS assay. The settings on record: 1000 µM. In kind it is cell-based. The gist of the method:
(§1)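 ARPE-19 grown in DMEM + 4% FBS and SH-SY5Y in EMEM/F12 + 10% FBS, at 37 °C, 5% CO2. Plated at 1 × 10^4 cells/well. Exposed 2 h to 1 mM compound (0.16% DMSO) without oxidant. Viability by MTS. Mean ± SEM, n = 4, ANOVA versus blank control.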
With `Oc1cnc(N2CCCCC2)nc1`, the Activity entry is recorded as “Non-toxic”.

Turning to `COc1nc(N2CCCCC2)nc(OC)c1O`, the Activity entry is “Non-toxic”.

As for `O=C1CCC(=O)N1c1ncccn1`, the Activity entry is given as “Non-toxic”.

On to `O=C1CCCC(=O)N1c1ncc(O)cn1`, for which the Activity entry was “Non-toxic”.

Consider `COc1nc(N2C(=O)CCCC2=O)nc(OC)c1O`, for which the Activity entry is “Non-toxic”.

On to `COc1cc(OC)nc(N2CCCCC2)n1`, for which the Activity entry is given as “Non-toxic”.

`c1cnc(N2CCCCC2)nc1`: the Activity result is recorded as “Non-toxic”.

Tested on in a further data set: not listed separately
As to the kind of experiment: Metal chelating activity assessed as stoichiometric ratio of compound to Cu2+ ion at 0.1 to 0.5 mM of compound and metal ion mixture after 45 mins by spectrophotometric analysis. Type of data set: physicochemical. The settings on record: 0.75 h, 500 µM. An outline of the steps: (§2)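 Job continuous-variation method at 23 °C. Compound dissolved in acetonitrile, then diluted to 0.1 mM stock in 1 mM acetate pH 6.5. Compound + ion at constant total 0.1–0.5 mM with varied mole fraction. After 45 min equilibration, UV absorbance scanned 210–310 nm. Stoichiometry taken from the intersection of lines. Mean ± SD, n = 3.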
Regarding `O=C1CCC(=O)N1c1ncccn1`, the Ratio came out at 2.28.

Take `O=C1CCCC(=O)N1c1ncc(O)cn1`: the Ratio is listed as 1.75.

In the case of `COc1nc(N2C(=O)CCCC2=O)nc(OC)c1O`, the Ratio was determined as 1.86.

Another data set deals with ARPE-19. As to the kind of experiment: Neuroprotective activity against Fenton reagent-induced ROS generation in human ARPE19 cells assessed as increase in GSH level at 1 mM after 2 hrs by DTNB method. Type of data set: functional, cell-based.
Conditions: not given
An outline of the steps:
(§3)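 Cells grown in 60 or 150 mm dishes and exposed 2 h to Fenton reagent (1 mM H2O2 + 1 mM Fe2+) with or without 1 mM compound in 0.16% DMSO. Intracellular glutathione then measured. Mean ± SEM, n = 6. ANOVA.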
For `Oc1cnc(N2CCCCC2)nc1`, the result was Active.

For `COc1nc(N2CCCCC2)nc(OC)c1O`, the result was Active.

Turning to `O=C1CCC(=O)N1c1ncccn1`, the result was Active.

In the case of `O=C1CCCC(=O)N1c1ncc(O)cn1`, the outcome was Active.

Take `COc1nc(N2C(=O)CCCC2=O)nc(OC)c1O`: the outcome was Active.

For `COc1cc(OC)nc(N2CCCCC2)n1`, the outcome was Active.

On to `c1cnc(N2CCCCC2)nc1`, for which the outcome was Active.

Tested on in another data set: not listed separately
Nature of the data set: Metal chelating activity assessed as stoichiometric ratio of compound to Ca2+ ion at 0.1 to 0.5 mM of compound and metal ion mixture after 45 mins by spectrophotometric analysis. Type of data set: physicochemical. To be noted: 0.75 h, 500 µM. The gist of the method:
as §2
`O=C1CCC(=O)N1c1ncccn1`: the Ratio is 0.

Take `O=C1CCCC(=O)N1c1ncc(O)cn1`: the Ratio amounted to 0.

As for `COc1nc(N2C(=O)CCCC2=O)nc(OC)c1O`, the Ratio was determined as 0.

Tested on in the next data set: not listed separately
As to the kind of experiment: Metal chelating activity assessed as stoichiometric ratio of compound to Zn2+ ion at 0.1 to 0.5 mM of compound and metal ion mixture after 45 mins by spectrophotometric analysis. To be noted: 0.75 h, 500 µM. In kind it is physicochemical. An outline of the steps:
as §2
Regarding `O=C1CCC(=O)N1c1ncccn1`, the Ratio was 1.87.

`O=C1CCCC(=O)N1c1ncc(O)cn1`: the Ratio is 1.99.

As for `COc1nc(N2C(=O)CCCC2=O)nc(OC)c1O`, the Ratio turned out to be 2.09.

Tested on in another data set: not listed separately
As to the kind of experiment: Metal chelating activity assessed as stoichiometric ratio of compound to Cu+ ion at 0.1 to 0.5 mM of compound and metal ion mixture after 45 mins by spectrophotometric analysis. In kind it is physicochemical. To be noted: 0.75 h, 500 µM. The gist of the method:
as §2
Regarding `O=C1CCC(=O)N1c1ncccn1`, the Ratio worked out at 2.01.

As to `O=C1CCCC(=O)N1c1ncc(O)cn1`, the Ratio is reported as 1.86.

For `COc1nc(N2C(=O)CCCC2=O)nc(OC)c1O`, the Ratio is 1.97.

Tested on in another data set: not listed separately
Nature of the data set: Metal chelating activity assessed as stoichiometric ratio of compound to Mg2+ ion at 0.1 to 0.5 mM of compound and metal ion mixture after 45 mins by spectrophotometric analysis. In kind it is physicochemical. To be noted: 0.75 h, 500 µM. The gist of the method: as §2
On to `O=C1CCC(=O)N1c1ncccn1`, for which the Ratio is on record as 0.

Turning to `O=C1CCCC(=O)N1c1ncc(O)cn1`, the Ratio is on record as 0.

`COc1nc(N2C(=O)CCCC2=O)nc(OC)c1O`: the Ratio was 0.

Tested on in a further data set: not listed separately
Nature of the data set: Cytotoxicity against human ARPE19 cells assessed as reduction in cell viability at 1 mM after 2 hrs by MTS assay. To be noted: arpe-19, 2 h, 1000 µM. In kind it is cell-based. The gist of the method: as §1
A general note: Tetrazolium assays rely on reduction of a dye to a coloured formazan, in cell work by metabolically active cells.
In the case of `Oc1cnc(N2CCCCC2)nc1`, the Activity result is given as “Non-toxic”.

As for `COc1nc(N2CCCCC2)nc(OC)c1O`, the Activity result is listed as “Non-toxic”.

With `O=C1CCC(=O)N1c1ncccn1`, the Activity result is given as “Non-toxic”.

`O=C1CCCC(=O)N1c1ncc(O)cn1`: the Activity result is given as “Non-toxic”.

Take `COc1nc(N2C(=O)CCCC2=O)nc(OC)c1O`: the Activity entry is reported as “Non-toxic”.

Regarding `COc1cc(OC)nc(N2CCCCC2)n1`, the Activity entry is recorded as “Non-toxic”.

Regarding `c1cnc(N2CCCCC2)nc1`, the Activity result is recorded as “Non-toxic”.

Tested on in another data set: not listed separately
As to the kind of experiment: Metal chelating activity assessed as stoichiometric ratio of compound to Fe2+ ion at 0.1 to 0.5 mM of compound and metal ion mixture after 45 mins by spectrophotometric analysis. Type of data set: physicochemical. To be noted: 0.75 h, 500 µM. An outline of the steps: as §2
As for `O=C1CCC(=O)N1c1ncccn1`, the Ratio was 2.06.

`O=C1CCCC(=O)N1c1ncc(O)cn1`: the Ratio is recorded as 1.85.

For `COc1nc(N2C(=O)CCCC2=O)nc(OC)c1O`, the Ratio was found to be 1.97.

Tested on in another data set: not listed separately
As to the kind of experiment: Metal chelating activity assessed as stoichiometric ratio of compound to Mn2+ ion at 0.1 to 0.5 mM of compound and metal ion mixture after 45 mins by spectrophotometric analysis. In kind it is physicochemical. To be noted: 0.75 h, 500 µM. An outline of the steps: as §2
For the compound `O=C1CCC(=O)N1c1ncccn1`, the Ratio is given as 1.98.

Take `O=C1CCCC(=O)N1c1ncc(O)cn1`: the Ratio is recorded as 1.91.

`COc1nc(N2C(=O)CCCC2=O)nc(OC)c1O`: the Ratio turned out to be 2.12.

For a further data set, the system named is SH-SY5Y. Nature of the data set: Neuroprotective activity against Fenton reagent-induced ROS generation in human SH-SY5Y cells assessed as increase in GSH level at 1 mM after 2 hrs by DTNB method. Type of data set: functional, cell-based.
Conditions: not given
The gist of the method:
as §3
For the compound `Oc1cnc(N2CCCCC2)nc1`, the outcome was Active.

On to `COc1nc(N2CCCCC2)nc(OC)c1O`, for which the outcome was Active.

With `O=C1CCC(=O)N1c1ncccn1`, the result was Active.

For the compound `O=C1CCCC(=O)N1c1ncc(O)cn1`, the result was Active.

As to `COc1nc(N2C(=O)CCCC2=O)nc(OC)c1O`, the result was Active.

Consider `COc1cc(OC)nc(N2CCCCC2)n1`, for which the result was Active.

As for `c1cnc(N2CCCCC2)nc1`, the outcome was Active.

Tested on in another data set: not listed separately
Nature of the data set: Metal chelating activity assessed as stoichiometric ratio of compound to Fe3+ ion at 0.1 to 0.5 mM of compound and metal ion mixture after 45 mins by spectrophotometric analysis. In kind it is physicochemical. To be noted: 0.75 h, 500 µM. The gist of the method: as §2
As to `O=C1CCC(=O)N1c1ncccn1`, the Ratio was 2.01.

Turning to `O=C1CCCC(=O)N1c1ncc(O)cn1`, the Ratio is recorded as 1.92.

On to `COc1nc(N2C(=O)CCCC2=O)nc(OC)c1O`, for which the Ratio was found to be 1.82.

The test system of another data set is ARPE-19. Nature of the data set: Neuroprotective activity against Fenton reagent-induced ROS generation-stimulated cytotoxicity in human ARPE19 cells assessed as cell viability at 1 mM after 2 hrs by MTS assay. Type of data set: functional, cell-based.
Conditions: not given
An outline of the steps: (§4)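 Cells in 96-well format exposed 2 h to Fenton reagent (1 mM H2O2 + 1 mM Fe2+) with or without 1 mM compound in 0.16% DMSO. Viability by MTS assay, normalized to untreated cells without Fenton reagent (100%). Mean ± SEM, n = 4. ANOVA.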
Take `Oc1cnc(N2CCCCC2)nc1`: the result was Active.

`COc1nc(N2CCCCC2)nc(OC)c1O`: the result was Active.

Take `O=C1CCC(=O)N1c1ncccn1`: the outcome was Active.

Regarding `O=C1CCCC(=O)N1c1ncc(O)cn1`, the result was Active.

`COc1nc(N2C(=O)CCCC2=O)nc(OC)c1O`: the outcome was Active.

On to `COc1cc(OC)nc(N2CCCCC2)n1`, for which the result was inactive.

Take `c1cnc(N2CCCCC2)nc1`: the outcome was inactive.

Another data set concerns SH-SY5Y. As to the kind of experiment: Neuroprotective activity against Fenton reagent-induced ROS generation-stimulated cytotoxicity in human SH-SY5Y cells assessed as cell viability at 1 mM after 2 hrs by MTS assay. In kind it is functional, cell-based.
Conditions: not given
The gist of the method:
as §4
As to `Oc1cnc(N2CCCCC2)nc1`, the outcome was Active.

As for `COc1nc(N2CCCCC2)nc(OC)c1O`, the outcome was Active.

For the compound `O=C1CCC(=O)N1c1ncccn1`, the result was Active.

Take `O=C1CCCC(=O)N1c1ncc(O)cn1`: the result was Active.

Consider `COc1nc(N2C(=O)CCCC2=O)nc(OC)c1O`, for which the outcome was Active.

As to `COc1cc(OC)nc(N2CCCCC2)n1`, the outcome was inactive.

With `c1cnc(N2CCCCC2)nc1`, the result was inactive.

Tested on in another data set: not listed separately
As to the kind of experiment: Drug uptake in lens of C57BL/6 mouse assessed per mg of protein at 80 mg/kg, po administered everyday for 14 days by HPLC-MS analysis. To be noted: in vivo, 336 h. In kind it is ADME, organism-based, Lens of camera-type eye. An outline of the steps:
(§5)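 C57BL/6 mice fed chow containing 0.05% compound (~80 mg/kg/day average) for 14 days. Perfused with PBS; brain, lens and neural retina homogenized in ice-cold 10 mM acetate pH 4 with internal standard. Extracted with TCA precipitation and chloroform. Analyzed by reverse-phase C18 HPLC.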
Turning to `O=C1CCCC(=O)N1c1ncc(O)cn1`, the Drug uptake result is listed as “Active”.

Regarding `COc1nc(N2C(=O)CCCC2=O)nc(OC)c1O`, the Drug uptake result is listed as “Active”.

Tested on in another data set: not listed separately
As to the kind of experiment: Drug uptake in neural retina of C57BL/6 mouse assessed per mg of protein at 80 mg/kg, po administered everyday for 14 days by HPLC-MS analysis. In kind it is ADME, organism-based. To be noted: in vivo, 336 h. An outline of the steps:
as §5
Regarding `O=C1CCCC(=O)N1c1ncc(O)cn1`, the Drug uptake result is “Active”.

On to `COc1nc(N2C(=O)CCCC2=O)nc(OC)c1O`, for which the Drug uptake entry was “Active”.
